Rows were chosen to be rich in hits. Some 1.5% of all compounds tested hit in one or more screens of this group.
CSN inh: inhibitors of human CSN-mediated cullin deneddylation. Q92905. Purified CSN, SCF-Nedd8-OG deneddylation, fluorescence polarization. inhibition, % at 12.5 µM. 360,000 tested, 0.38% active. AID 651999;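 active = pattern-corrected inhibition above about 35%, with an unprinted fluorescence ratio check between 0.5 and 1.5, limit read from the data, passing the limit was not always enough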;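 note: 0% = enzyme with substrate and 100% = substrate without enzyme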
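Material: purified human Csn5 enzyme expressed in HEK293T cells / Medium: Tris buffer pH 7.5, NaCl, DTT, Tween-20, trehalose, ovalbumin / Compound dosing: 12.5 µM single point / Schedule: 90 min incubation of compound, enzyme and substrate at room temperature / Signal: fluorescence polarization of the substrate / Control set: no-enzyme wells high, enzyme-with-substrate wells low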
TPT1 inhibitor: C. albicans TPT1 enzyme inhibition; recombinant caTPT1, FP RNA substrate dephosphorylation; inhibition, % at 5 µM; 300,000 tested, 0.81% active;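 active = inhibition above the mean of all tested compounds plus 3 SD, set per screening campaign, cut at about 24% in these data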;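 note: plate controls were DMSO alone for no effect and ferristatin control at 100 nM for full effect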
HNF4A DNA FP: change in binding of human HNF4 alpha to DNA. HNF4a-FITC DNA binding, fluorescence polarization, 1 h. activity change, % at 10 µM. 360,000 tested, 0.3% active. AID 1224865; in the data active = activity change above about 30%, passing the limit was not always enough
Target sequence (P41235 whole entry, looked up): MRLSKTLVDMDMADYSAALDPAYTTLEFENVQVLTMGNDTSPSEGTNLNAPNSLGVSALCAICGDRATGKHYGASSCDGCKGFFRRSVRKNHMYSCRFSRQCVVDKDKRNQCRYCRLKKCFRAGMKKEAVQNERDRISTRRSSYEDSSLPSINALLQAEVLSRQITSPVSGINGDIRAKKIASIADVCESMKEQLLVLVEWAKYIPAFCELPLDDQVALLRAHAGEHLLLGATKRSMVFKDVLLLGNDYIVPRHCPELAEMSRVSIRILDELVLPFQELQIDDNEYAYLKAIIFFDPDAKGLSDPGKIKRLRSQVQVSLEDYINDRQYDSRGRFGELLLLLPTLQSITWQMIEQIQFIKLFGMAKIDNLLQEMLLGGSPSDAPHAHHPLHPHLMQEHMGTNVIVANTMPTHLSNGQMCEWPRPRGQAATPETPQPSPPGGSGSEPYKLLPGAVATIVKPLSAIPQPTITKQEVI
Rpn11 block: inhibitors of human proteasome Rpn11; inhibition, % at 20 µM; human 26S proteasome, Ub4-pepOG fluorescence polarization; 20S core pre-blocked with epoxomicin; O00487; AID 588493; 360,000 tested, 0.59% active;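 active = inhibition at 20 µM, scaled to each plate's controls, above about 33%, limit read from the data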
caTPT1 confirm: TPT1 (C. albicans) inhibition, confirmation; AID 2149; inhibition, % at 5 µM; shares compounds with TPT1 inhibitor; 2,400 tested, 74% active; recombinant caTPT1, fluorescence polarization, RNase T1 coupled;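 active = inhibition above the primary screen limit, the mean inhibition of all tested compounds plus 3 SD, cut at about 25% in these data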
RNase T1 inh: counter-screen for TPT1 inhibitors: inhibitors of Aspergillus oryzae RNase T1; shares compounds with TPT1 inhibitor; AID 2153; 2,400 tested, 83% active; inhibition, % at 5 µM; RNase T1 cleavage, fluorescence polarization, 1536-well;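 active = inhibition above the solvent-only control well mean plus 3 SD, limit set per screening run, cut at about 23% in these data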;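 note: plate controls were DMSO wells with enzyme for no effect and wells without RNase T1 for full effect; inhibitors block cleavage so intact labeled substrate keeps polarization high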
Target sequence (P00651 whole entry, looked up): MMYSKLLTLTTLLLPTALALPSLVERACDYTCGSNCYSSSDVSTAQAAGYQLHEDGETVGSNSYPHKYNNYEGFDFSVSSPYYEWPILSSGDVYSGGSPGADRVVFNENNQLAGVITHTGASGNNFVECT
Rpn11 inh conf: Rpn11 inhibition confirmation, single concentration; shares compounds with Rpn11 block; purified human 26S proteasome, Ub4-pepOG fluorescence polarization; proteasome pretreated with epoxomicin; inhibition, % at 20 µM; 1,900 tested, 29% active; AID 602318
MMP-2 counter-1: MMP-2 (human) inhibition counter-screen; inhibition, % at 20 µM; 1,900 tested, 4% active; shares compounds with Rpn11 block; AID 602330; recombinant MMP-2, FRET peptide cleavage fluorescence;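 note: human MMP-2 activated beforehand with APMA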
Thrombin inh: blocks bovine thrombin, flagging nonselective RPN11 hits; inhibition, % at 20 µM; shares compounds with Rpn11 block; AID 602333; bovine thrombin cleavage of Ub4-pepOG, fluorescence polarization; 1,900 tested, 13% active;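 active = mean inhibition at least 40% at 20 µM, or signal 3 deviations below plate average, so some actives read negative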;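 note: plate controls were thrombin with DMSO for no effect and buffer wells lacking thrombin for full effect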
CSN deneddyl val: Csn5 (human) deneddylation inhibition, single-concentration validation; Csn5 deneddylation of SCF-Nedd8OG, fluorescence polarization, 90 min; 540 tested, 62% active; shares compounds with CSN inh; inhibition, % at 16.6 µM; in the data active = inhibition above about 50%;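 note: 0% = DMSO with enzyme and 100% = no enzyme wells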
MMP-2 counter-2: counter-screen for CSN deneddylation inhibitors: human MMP-2 inhibition; inhibition, % at 16.6 µM; recombinant MMP-2, FRET substrate fluorescence, 60 min; 540 tested, 33% active; shares compounds with CSN inh; AID 720655;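 active = corrected plate-normalized z-score of 5 or more, or -5 or less, or inhibition of 15% or more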;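 note: plate controls were DMSO wells with enzyme for no effect and buffer wells lacking MMP-2 for full effect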
Thrombin cntr: blocks bovine thrombin in a CSN deneddylation counter-screen. inhibition, % at 16.6 µM. AID 720656. 540 tested, 49% active. shares compounds with CSN inh. bovine thrombin cleavage of Ub4-pepOG, fluorescence polarization;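 active = inhibition at or above a set limit, with a fluorescence interference ratio between 0.5 and a set maximum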
An asterisk follows results filed as active; . = no result given; + = active, no number. Cut-off read from the data, not from the text of the source, unless noted: active = inhibition above about 40%; inactive = the rest.

SMILES	CSN inh	TPT1 inhibitor	HNF4A DNA FP	Rpn11 block	caTPT1 confirm	RNase T1 inh	CSN deneddyl val	MMP-2 counter-2	Thrombin cntr	others
O=C(COC(=O)c1c2c(nc3ccccc13)/C(=C/c1ccco1)CC2)NC1CCCC1	26	.	-26	35	.	.	.	.	.
CCOc1ccc(N(C)c2ccc(/C=C3/SC(=S)NC3=O)cc2)cc1	87*	115*	108	.	128*	127*	28	24*	66*
COc1cc(/C=C(\C#N)C(=O)c2ccc(O)c(O)c2)cc(I)c1O	+	129*	110	.	180*	161*	19	-106*	57
COc1cc(/C=C2\SC(=S)N(NC(=O)c3ccc(O)c(OC)c3)C2=O)ccc1O	64*	35*	59*	.	44*	58*	90*	-5	80*
CC(C)CCOc1ccc(C2=NNC(=O)CC2)cc1	2	-5	3	11	.	.	.	.	.
O=c1[nH]c(=S)[nH]c2c1C(c1ccc(Br)cc1)c1c([nH]c(=S)[nH]c1=O)O2	84*	82*	-64	141*	7	9	50*	33*	85*	Rpn11 inh conf=49*;MMP-2 counter-1=22;Thrombin inh=28
COc1ccc(CCNC(=O)CNCC(c2ccccc2)N(C)C)cc1OC (centres undefined)	1	2	1	7	.	.	.	.	.
N#C/C(=C\c1ccc(N2CCCCC2)o1)C(N)=O	106*	+	168	.	171*	164*	198*	-10	15
COc1ccccc1/C=C/C=N/NC(=O)c1ccccn1	6	-1	5	4	.	.	.	.	.
Cc1cccc(C)c1NC(=O)CN(C)C(=O)c1ccc(OCc2ccccc2)cc1	1	.	0	-5	.	.	.	.	.
O=[N+]([O-])c1ccc(/C=C/C2=NN(c3ccccc3)C(c3ccco3)C2)cc1 (centres undefined)	64*	70*	83*	.	64*	66*	107*	-18	40
CCC(C)Sc1cc(-c2nc3ccccn3c2NC2CCCCC2)ccc1OC (centres undefined)	4	-2	7	2	.	.	.	.	.
O=C1/C(=C\c2ccc(O)c(O)c2)N=C2CCCCCN12	38*	27*	32	.	45*	47*	69*	6	45*
O=C(Nc1ccc(Cl)cn1)c1cccc(S(=O)(=O)N2CCCC2)c1	3	-3	-3	0	.	.	.	.	.
Cc1nc(-n2[nH]c3c(c2=O)CCCC3)[nH]c(=O)c1Cc1ccccc1	52*	122*	44*	.	65*	77*	80*	-4	49*
Cn1c(N)c(C(=O)COC(=O)Cc2ccc(Cl)c(Cl)c2)c(=O)n(C)c1=O	4	.	0	-1	.	.	.	.	.
O=C(NCCC(=O)N(Cc1ccco1)Cc1cccs1)c1ccc([N+](=O)[O-])cc1	0	.	3	-4	.	.	.	.	.
O=C(O)c1cccc2c1C(=O)c1ccc(N3CCN(Cc4ccc5c(c4)OCO5)CC3)cc1S2(=O)=O	4	.	6	15	.	.	.	.	.
CNc1nc(-c2c[nH]c3ccccc23)cs1	11	4	6	15	.	.	.	.	.
CC(C)N1CCc2c(sc(NC(=O)c3ccc4ccccc4c3)c2C(N)=O)C1	57*	96*	63*	.	90*	96*	+	1	48*
O=C(c1ccccc1)c1ccc(N2CCN(C(=O)c3ccc(F)cc3F)CC2)c(F)c1	-4	.	0	-1	.	.	.	.	.
CSc1ccc(CNC(=O)C(C)n2nc(C)c3c(C)n(-c4ccccc4)nc3c2=O)cc1 (centres undefined)	4	-7	2	-2	.	.	.	.	.
Cc1ccc2c(nc3s/c(=C\c4ccc(-c5ccccc5C(=O)O)o4)c(=O)n32)c1C	102*	116*	83	.	138*	130*	-27	-27	18
C=CCN1C(=O)/C(=C\C=C2\N(C)c3ccccc3C2(C)C)SC1=S	72*	116*	108	.	120*	115*	117*	-35*	-54
NS(=O)(=O)c1ccc(NC(=S)NC(=O)c2ccco2)cc1	-4	1	0	-1	.	.	.	.	.
SMILES	CSN inh	TPT1 inhibitor	HNF4A DNA FP	Rpn11 block	caTPT1 confirm	RNase T1 inh	CSN deneddyl val	MMP-2 counter-2	Thrombin cntr	others
Cc1cc(=O)[nH]c(SCC(=O)NC2CCCCCC2)n1	-2	.	1	3	.	.	.	.	.
O=C(N/N=C/c1cccnc1)c1ccc(NC(=O)c2ccc(Cl)cc2)cc1	6	-2	17	6	.	.	.	.	.
O=C(Nc1ccccc1Br)c1ccc2nccnc2c1	2	-1	-5	-2	.	.	.	.	.
O=C(N/C=C/c1ccco1)NCc1ccccc1	11	8	-7	6	.	.	.	.	.
Cc1cc(/C=C2\SC(=S)N(C)C2=O)c(C)n1-c1ccccc1O	39*	147*	84	.	147*	142*	63*	-3	37*
Cc1ccc(-n2cccc2/C=C2/C(=N)N3C(=NC2=O)SN=C3S(C)(=O)=O)cc1Cl	59*	32*	25	168*	35*	48*	0	9	39*	Rpn11 inh conf=160*;MMP-2 counter-1=-7;Thrombin inh=109*
CC(C)OC(=O)CN1C(=O)S/C(=C/c2ccc(N3CCCCC3)o2)C1=O	51*	180*	9	.	+	179*	73*	-114*	-73
CCOC(=O)CN1C(=O)S/C(=C/C=C/c2ccc(N(C)C)cc2)C1=O	40*	87*	46*	.	87*	88*	62*	-44*	66*
CC1=Nc2ccccc2/C1=C/c1sc(=N)n(-c2nccs2)c1O	44*	99*	36	89*	112*	122*	48	17*	43*

Screening data from PubChem BioAssay.
